Reference: ChEMBL document CHEMBL1135693, “Solid-phase synthesis of polyamine toxin analogues: potent and selective antagonists of Ca2+-permeable AMPA receptors” (J Med Chem, 2002)

Key:
Glutamate receptor 1 [1] = biological target: T1, Glutamate receptor 1 (Homo sapiens, UniProt P42261); experiment: Inhibition of the (-40 mV) current elicited by 100 uM glutamate by simultaneous co-application in xenopus oocytes injected with GluR1 flop RNA.; type: cell-based, Oocyte
Outline: (§1)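 Two-electrode voltage clamp of stage V–VI Xenopus laevis oocytes (collagenase-isolated), injected with 5-30 ng GluR1 flop cRNA, recorded 3-14 days later in Ringer (pH 7.5; low-Ca2+ Ringer for high-current cells).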

Glutamate receptor 1 [2] = biological target: T1, Glutamate receptor 1; experiment: Inhibition of the (-80 mV) current elicited by 100 uM glutamate by simultaneous co-application in xenopus oocytes injected with GluR1 flop RNA.; type: cell-based, Oocyte; outline: as §1
[3] = Ratio of Ki value at -40 mV to that of -80 mV was determined; type: functional
[4] = Inhibition of the current elicited by 100 uM glutamate by simultaneous co-application of the antagonist in xenopus oocytes injected with a 1:1 mixture of GluR1 flop and GluR2 flop RNA; type: functional, cell-based, Xenopus laevis; conditions: oocyte
Outline: (§2)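 Xenopus laevis oocytes (stage V–VI) injected with 5-30 ng cRNA, either 1:1 GluR1 flop + GluR2 flop or GluR5(Q) flop. After 3-14 days, two-electrode voltage clamp recordings were made in Ringer pH 7.5 (low-Ca2+ Ringer if currents were high). […] Values are means of two independent measurements in triplicate.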

[5] = Inhibition of the current elicited by 100 uM glutamate by simultaneous co-application of the antagonist in xenopus oocytes injected with a 1:1 mixture of GluR1 flop and GluR2 flop RNA as well as GluR5(Q).; type: functional, cell-based, Xenopus laevis; conditions: oocyte; outline: as §2

T1 sequence (P42261 whole entry): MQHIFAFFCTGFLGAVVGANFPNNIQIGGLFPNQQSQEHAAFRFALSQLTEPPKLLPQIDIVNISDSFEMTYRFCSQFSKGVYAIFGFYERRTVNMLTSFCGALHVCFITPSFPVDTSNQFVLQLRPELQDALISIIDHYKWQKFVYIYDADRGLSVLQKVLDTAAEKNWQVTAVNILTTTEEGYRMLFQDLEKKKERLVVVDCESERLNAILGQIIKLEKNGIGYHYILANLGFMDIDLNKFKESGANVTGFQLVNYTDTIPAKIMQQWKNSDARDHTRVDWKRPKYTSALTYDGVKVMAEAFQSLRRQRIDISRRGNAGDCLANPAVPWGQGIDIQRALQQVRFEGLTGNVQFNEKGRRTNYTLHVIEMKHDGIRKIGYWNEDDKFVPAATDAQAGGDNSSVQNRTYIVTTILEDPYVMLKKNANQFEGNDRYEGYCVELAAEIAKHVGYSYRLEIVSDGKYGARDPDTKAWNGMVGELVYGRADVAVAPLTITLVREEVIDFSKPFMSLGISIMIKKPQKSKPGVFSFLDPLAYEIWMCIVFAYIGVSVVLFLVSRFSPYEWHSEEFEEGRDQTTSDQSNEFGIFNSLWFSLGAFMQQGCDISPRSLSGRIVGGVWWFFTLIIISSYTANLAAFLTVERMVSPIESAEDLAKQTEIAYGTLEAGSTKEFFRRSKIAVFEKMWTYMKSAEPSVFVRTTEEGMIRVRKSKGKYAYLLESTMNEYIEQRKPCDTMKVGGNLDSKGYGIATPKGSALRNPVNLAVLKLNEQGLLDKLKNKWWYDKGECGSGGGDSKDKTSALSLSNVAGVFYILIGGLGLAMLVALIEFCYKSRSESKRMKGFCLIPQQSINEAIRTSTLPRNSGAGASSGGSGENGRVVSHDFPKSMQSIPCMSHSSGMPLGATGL

Compound	Ki (Glutamate receptor 1 [1]) [nM]	Ki (Glutamate receptor 1 [2]) [nM]	Ratio [3]	Ki [4] [nM]	Ki [5] [nM]
CC(=O)NC(Cc1ccc(O)cc1)C(=O)NCCCCCCCCNCCCN (configuration not stated)	300	220	1.4		
NCCCNCCCCCCCCNC(=O)C(Cc1ccc(O)cc1)NC(=O)/C=C/c1ccccc1 (configuration not stated)	170	110	1.5		
NCCCNCCCCCCCCNC(=O)C(Cc1ccc(O)cc1)NC(=O)c1ccccn1 (configuration not stated)	170	130	1.3		
CCCC(=O)NC(Cc1ccc(O)cc1)C(=O)NCCCCCCCNCCCCN (configuration not stated)	3000	168	18	1600	290
CCCC(=O)NC(Cc1ccc(O)cc1)C(=O)NCCCCCCCCNCCCN (configuration not stated)	8000	65		> 10000	250
NCCCNCCCCCCCCNC(=O)C(Cc1ccc(O)cc1)NC(=O)c1ccccc1 (configuration not stated)	250	130	1.9		
NCCCNCCCCCCCCNC(=O)C(Cc1ccc(O)cc1)NC(=O)Cc1ccccc1 (configuration not stated)	250	110	2.3		
CC(C)(C)C(=O)NC(Cc1ccc(O)cc1)C(=O)NCCCCCCCCNCCCN (configuration not stated)	140	90	1.6		
CCCC(=O)NC(Cc1ccc(O)cc1)C(=O)NCCCCCCNCCCCCN (configuration not stated)	> 10000	468		6400	800
CCCC(=O)NC(Cc1ccc(O)cc1)C(=O)NCCCCCCCCCNCCN (configuration not stated)	6200	410		> 10000	2100
NCCCNCCCCCCCCNC(=O)C(Cc1ccc(O)cc1)NC(=O)c1ccncc1 (configuration not stated)	330	64	5.1		
CCC(=O)NC(Cc1ccc(O)cc1)C(=O)NCCCCCCCCNCCCN (configuration not stated)	280	100	2.8		
CCCCCC(=O)NC(Cc1ccc(O)cc1)C(=O)NCCCCCCCCNCCCN (configuration not stated)	1000	68	14.7		
CCCC(=O)NC(Cc1ccc(O)cc1)C(=O)NCCCCCNCCCCCCN (configuration not stated)	287	3.3	86	5200	2200
CCCC(=O)NC(Cc1ccc(O)cc1)C(=O)NCCCCNCCCCCCCN (configuration not stated)	135	38	3.6	> 10000	60
NCCCNCCCCCCCCNC(=O)C(Cc1ccc(O)cc1)NC(=O)C1CCCCC1 (configuration not stated)	240	78	3.1		
NCCCNCCCCCCCCNC(=O)C(Cc1ccc(O)cc1)NC(=O)c1cccnc1 (configuration not stated)	210	88	2.4		
CCCC(=O)NC(Cc1ccc(O)cc1)C(=O)NCCCNCCCCNCCCN (configuration not stated)	170000	22000		> 5000	15
NCCCNCCCCCCCCNC(=O)C(Cc1ccc(O)cc1)NC(=O)CCc1ccccc1 (configuration not stated)	254	250	1		
